{"source": "ChEMBL document CHEMBL1158368", "about": "“Synthesis of novel 3-(aryl)benzothieno[2,3-c]pyran-1-ones from Sonogashira products and intramolecular cyclization: Antitumoral activity evaluation” (2009)", "format_in_all_cases": "functional", "key": {"NCI-H460": {"system": "NCI-H460", "assay": "Cytotoxicity against human NCI-H460 cells after 48 hrs by SRB assay", "details": "NCI-H460, 48 h", "in_short": "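NCI-H460 cells were plated at 0.75 × 10⁴ cells/mL to keep growth exponential, left overnight to attach, and treated for 48 h at 37 °C in humidified 5% CO₂, with DMSO vehicle controls at up to 0.25%. Readout was SRB staining of in-situ-fixed cells, with solubilized dye measured at 492 nm. GI₅₀ (50% net growth inhibition) came from dose–response curves in duplicate.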"}, "CNS cell": {"system": "CNS cell", "assay": "Cytotoxicity against human CNS cells after 48 hrs by SRB assay", "in_short": "(§1)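 Cells were seeded at 1.5 × 10⁵ cells/mL (MCF-7 and SF-268) so growth stayed exponential, attached overnight, then were exposed to compound for 48 h at 37 °C in humidified 5% CO₂. Untreated controls received DMSO vehicle at up to 0.25%. Cells were fixed in situ and stained with SRB; the bound dye was solubilized and read at 492 nm. GI₅₀ (50% inhibition of net growth) came from dose–response curves, run in duplicate.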"}, "MCF7": {"system": "MCF7", "assay": "Cytotoxicity against human MCF7 cells after 48 hrs by SRB assay", "details": "MCF7, 48 h", "in_short": "as §1"}}, "data": [{"smiles": "O=c1oc(-c2ccccc2F)cc2c1sc1ccccc12", "values": [{"measurement": "GI50", "setting": "NCI-H460", "result": 15.5, "unit": "µM"}, {"measurement": "GI50", "setting": "CNS cell", "result": 12.4, "unit": "µM"}, {"measurement": "GI50", "setting": "MCF7", "result": 19.4, "unit": "µM"}]}, {"smiles": "COC(=O)c1sc2ccccc2c1C#Cc1ccccc1", "values": [{"measurement": "GI50", "setting": "NCI-H460", "result": 58.9, "unit": "µM"}, {"measurement": "GI50", "setting": "CNS cell", "result": 64.7, "unit": "µM"}, {"measurement": "GI50", "setting": "MCF7", "result": 71.6, "unit": "µM"}]}, {"smiles": "COc1ccc(-c2oc(=O)c3sc4ccccc4c3c2I)cc1", "values": [{"measurement": "GI50", "setting": "NCI-H460", "result": "> 150", "unit": "µM"}, {"measurement": "GI50", "setting": "CNS cell", "result": "> 150", "unit": "µM"}, {"measurement": "GI50", "setting": "MCF7", "result": "> 150", "unit": "µM"}]}, {"smiles": "O=c1oc(-c2ccc(F)cc2)c(I)c2c1sc1ccccc12", "values": [{"measurement": "GI50", "setting": "NCI-H460", "result": 35.8, "unit": "µM"}, {"measurement": "GI50", "setting": "CNS cell", "result": 20.7, "unit": "µM"}, {"measurement": "GI50", "setting": "MCF7", "result": 25.2, "unit": "µM"}]}, {"smiles": "O=c1oc(-c2ccc(F)cc2)cc2c1sc1ccccc12", "values": [{"measurement": "GI50", "setting": "NCI-H460", "result": "> 25", "unit": "µM"}, {"measurement": "GI50", "setting": "CNS cell", "result": "> 25", "unit": "µM"}, {"measurement": "GI50", "setting": "MCF7", "result": "> 25", "unit": "µM"}]}, {"smiles": "O=c1oc(-c2ccccc2)cc2c1sc1ccccc12", "values": [{"measurement": "GI50", "setting": "NCI-H460", "result": "> 112", "unit": "µM"}, {"measurement": "GI50", "setting": "CNS cell", "result": "> 112", "unit": "µM"}, {"measurement": "GI50", "setting": "MCF7", "result": "> 112", "unit": "µM"}]}, {"smiles": "COC(=O)c1sc2ccccc2c1C#Cc1ccccc1F", "values": [{"measurement": "GI50", "setting": "NCI-H460", "result": 30.2, "unit": "µM"}, {"measurement": "GI50", "setting": "CNS cell", "result": 25.7, "unit": "µM"}, {"measurement": "GI50", "setting": "MCF7", "result": 40.9, "unit": "µM"}]}, {"smiles": "COC(=O)c1sc2cc(OC)ccc2c1C#Cc1ccccc1F", "values": [{"measurement": "GI50", "setting": "NCI-H460", "result": 10.3, "unit": "µM"}, {"measurement": "GI50", "setting": "CNS cell", "result": 7.2, "unit": "µM"}, {"measurement": "GI50", "setting": "MCF7", "result": 11.4, "unit": "µM"}]}, {"smiles": "COc1ccc2c(c1)sc1c(=O)oc(-c3ccc(F)cc3)cc12", "values": [{"measurement": "GI50", "setting": "NCI-H460", "result": 118, "unit": "µM"}, {"measurement": "GI50", "setting": "CNS cell", "result": 28.9, "unit": "µM"}, {"measurement": "GI50", "setting": "MCF7", "result": 109, "unit": "µM"}]}, {"smiles": "COC(=O)c1sc2cc(OC)ccc2c1C#Cc1ccccc1", "values": [{"measurement": "GI50", "setting": "NCI-H460", "result": 42.3, "unit": "µM"}, {"measurement": "GI50", "setting": "CNS cell", "result": 54.9, "unit": "µM"}, {"measurement": "GI50", "setting": "MCF7", "result": 79.6, "unit": "µM"}]}, {"smiles": "COc1ccc2c(c1)sc1c(=O)oc(-c3ccc(F)cc3)c(I)c12", "values": [{"measurement": "GI50", "setting": "NCI-H460", "result": "> 150", "unit": "µM"}, {"measurement": "GI50", "setting": "CNS cell", "result": "> 150", "unit": "µM"}, {"measurement": "GI50", "setting": "MCF7", "result": "> 150", "unit": "µM"}]}, {"smiles": "COC(=O)c1sc2ccccc2c1C#Cc1ccc(F)cc1", "values": [{"measurement": "GI50", "setting": "NCI-H460", "result": 56.2, "unit": "µM"}, {"measurement": "GI50", "setting": "CNS cell", "result": 76.1, "unit": "µM"}, {"measurement": "GI50", "setting": "MCF7", "result": 60.6, "unit": "µM"}]}, {"smiles": "COc1ccc(-c2cc3c(sc4ccccc43)c(=O)o2)cc1", "values": [{"measurement": "GI50", "setting": "NCI-H460", "result": "> 75", "unit": "µM"}, {"measurement": "GI50", "setting": "CNS cell", "result": "> 75", "unit": "µM"}, {"measurement": "GI50", "setting": "MCF7", "result": "> 75", "unit": "µM"}]}, {"smiles": "COc1ccc2c(c1)sc1c(=O)oc(-c3ccccc3)cc12", "values": [{"measurement": "GI50", "setting": "NCI-H460", "result": "> 75", "unit": "µM"}, {"measurement": "GI50", "setting": "CNS cell", "result": "> 75", "unit": "µM"}, {"measurement": "GI50", "setting": "MCF7", "result": "> 75", "unit": "µM"}]}, {"smiles": "COC(=O)c1sc2ccccc2c1C#Cc1ccc(OC)cc1", "values": [{"measurement": "GI50", "setting": "NCI-H460", "result": 103, "unit": "µM"}, {"measurement": "GI50", "setting": "CNS cell", "result": "> 150", "unit": "µM"}, {"measurement": "GI50", "setting": "MCF7", "result": 90.6, "unit": "µM"}]}, {"smiles": "COC(=O)c1sc2cc(OC)ccc2c1C#Cc1ccc(F)cc1", "values": [{"measurement": "GI50", "setting": "NCI-H460", "result": 10.1, "unit": "µM"}, {"measurement": "GI50", "setting": "CNS cell", "result": 20.9, "unit": "µM"}, {"measurement": "GI50", "setting": "MCF7", "result": 12.6, "unit": "µM"}]}, {"smiles": "COc1ccc2c(c1)sc1c(=O)oc(-c3ccccc3F)c(I)c12", "values": [{"measurement": "GI50", "setting": "NCI-H460", "result": 10.9, "unit": "µM"}, {"measurement": "GI50", "setting": "CNS cell", "result": 11.3, "unit": "µM"}, {"measurement": "GI50", "setting": "MCF7", "result": 11.9, "unit": "µM"}]}, {"smiles": "COc1cccc2c1C(=O)c1c(O)c3c(c(O)c1C2=O)C[C@@](O)(C(=O)CO)C[C@@H]3O[C@H]1C[C@H](N)[C@H](O)[C@H](C)O1", "note": "[DOXORUBICIN]", "values": [{"measurement": "GI50", "setting": "NCI-H460", "result": 0.094, "unit": "µM"}, {"measurement": "GI50", "setting": "CNS cell", "result": 0.094, "unit": "µM"}, {"measurement": "GI50", "setting": "MCF7", "result": 0.0428, "unit": "µM"}]}]}
